Experimental data: ChEMBL document CHEMBL1121586, “Synthesis, biological activity, and structure--activity/toxicity relationships of a series of terphenyl analogues of hemicholinium-3 and acetyl-seco-hemicholinium-3. 3” (J Med Chem, 1980)

Key:
Mus musculus [1] = experiment: Tested for percentage mortality in charles river CD-1 strain adult male albino mice after introducing antagonist choline at intraperitoneal dosage of 20 mg/kg, 1 min prior to compound; assay type: functional; design: concentration or dose not given beside the values; conditions: ip
[2] = Tested for biphenyl analogue in charles river CD-1 strain adult male albino mice after intraperitoneal administration; assay type: ADME, organism-based; conditions: CD-1, mouse, in vivo, ip
Mus musculus [3] = experiment: Tested for percentage mortality in charles river CD-1 strain adult male albino mice after introducing antagonist neostigmine at intraperitoneal dosage of 0.2 mg/kg, 1 min prior to compound; assay type: functional; design: concentration or dose not given beside the values; conditions: ip
[4] = Tested for terphenyl analogue in charles river CD-1 strain adult male albino mice after intraperitoneal administration.; assay type: ADME, organism-based; conditions: CD-1, mouse, in vivo, ip
Procedure, shortened: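 Adult male albino Charles River CD-1 mice (20-30 g) were dosed ip with a suspension in 0.8% (w/v) sodium carboxymethylcellulose in 0.9% NaCl. The LD50 was estimated by Finney's staircase sampling method, which allows for variation in LD50 with time of day, and is reported with 95% confidence limits.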

[5] = Ratio of terphenyl LD50 doses to biphenyl analogues in charles river CD-1 strain adult male albino mice; assay type: ADME, organism-based; conditions: CD-1, mouse, in vivo
[6] = Ratio of terphenyl LD50 doses to biphenyl HC-3 in charles river CD-1 strain adult male albino mice; assay type: ADME, organism-based; conditions: CD-1, mouse, in vivo
Mus musculus [7] = experiment: Tested for terphenyl analogue in charles river CD-1 strain adult male albino mice after intraperitoneal administration; b represents Least toxic; assay type: ADME, organism-based; conditions: in vivo, ip
Mus musculus [8] = experiment: Tested for percentage mortality in charles river CD-1 strain adult male albino mice after introducing antagonist neostigmine at intraperitoneal dosage of 0.2 mg/kg, 1 min prior to compound; b represents Least toxic; assay type: functional, organism-based; design: dose 0.2 mg/kg
Mus musculus [9] = experiment: Tested for percentage mortality in charles river CD-1 strain adult male albino mice after introducing antagonist choline at intraperitoneal dosage of 20 mg/kg, 1 min prior to compound; b represents Least toxic; assay type: functional, organism-based; design: dose 20 mg/kg

CCCCC[N+](C)(C)CC(=O)c1ccc(-c2ccc(-c3ccc(C(=O)C[N+](C)(C)CCCCC)cc3)cc2)cc1.[Br-].[Br-]
mortality (Mus musculus [1]): 80%
LD50 [2]: 5.6 mg/kg
mortality (Mus musculus [3]): 100%
LD50 [4]: 5.32 mg/kg
selectivity ratio [5]: 1.38
selectivity ratio [6]: 32.8

C[N+](C)(CCS)CC(=O)c1ccc(-c2ccc(-c3ccc(C(=O)C[N+](C)(C)CCS)cc3)cc2)cc1.[Br-].[Br-]
LD95 (Mus musculus [7]): Toxic
Mortality (Mus musculus [8]): Toxic
Mortality (Mus musculus [9]): Toxic
LD50 [2]: 29.4 mg/kg

CC(=O)CCC[N+](C)(C)CC(=O)c1ccc(-c2ccc(-c3ccc(C(=O)C[N+](C)(C)CCCC(C)=O)cc3)cc2)cc1.[Br-].[Br-]
LD50 [2]: 3.1 mg/kg
LD50 [4]: 4.27 mg/kg
selectivity ratio [5]: 1.38
selectivity ratio [6]: 32.8

CCOCC[N+](C)(C)CC(=O)c1ccc(-c2ccc(-c3ccc(C(=O)C[N+](C)(C)CCOCC)cc3)cc2)cc1.[Br-].[Br-]
mortality (Mus musculus [1]): 90%
LD50 [2]: 1.84 mg/kg
mortality (Mus musculus [3]): 90%
LD50 [4]: 16.6 mg/kg
selectivity ratio [5]: 9.02
selectivity ratio [6]: 127

CC(=O)SCC[N+](C)(C)CC(=O)c1ccc(-c2ccc(-c3ccc(C(=O)C[N+](C)(C)CCSC(C)=O)cc3)cc2)cc1.[Br-].[Br-]
mortality (Mus musculus [1]): 60%
LD50 [2]: 0.133 mg/kg
mortality (Mus musculus [3]): 80%
LD50 [4]: 3.05 mg/kg
selectivity ratio [5]: 22.9
selectivity ratio [6]: 23.5

C[N+]1(C)CCOC(O)(c2ccc(-c3ccc(-c4ccc(C5(O)C[N+](C)(C)CCO5)cc4)cc3)cc2)C1.[Br-].[Br-] (stereo not drawn)
mortality (Mus musculus [1]): 70%
LD50 [2]: 0.13 mg/kg
mortality (Mus musculus [3]): 80%
LD50 [4]: 0.107 mg/kg
selectivity ratio [5]: 0.82
selectivity ratio [6]: 0.82

CC(=O)OCC[N+](C)(C)CC(=O)c1ccc(-c2ccc(-c3ccc(C(=O)C[N+](C)(C)CCOC(C)=O)cc3)cc2)cc1.[Br-].[Br-]
mortality (Mus musculus [1]): 30%
LD50 [2]: 0.125 mg/kg
mortality (Mus musculus [3]): 20%
LD50 [4]: 0.333 mg/kg
selectivity ratio [5]: 2.66
selectivity ratio [6]: 2.56
